Published values collected from several papers.
Target: Discoidin domain-containing receptor 2 (DDR2, Homo sapiens, UniProt Q16832)
One construct used (Q16832 22-855): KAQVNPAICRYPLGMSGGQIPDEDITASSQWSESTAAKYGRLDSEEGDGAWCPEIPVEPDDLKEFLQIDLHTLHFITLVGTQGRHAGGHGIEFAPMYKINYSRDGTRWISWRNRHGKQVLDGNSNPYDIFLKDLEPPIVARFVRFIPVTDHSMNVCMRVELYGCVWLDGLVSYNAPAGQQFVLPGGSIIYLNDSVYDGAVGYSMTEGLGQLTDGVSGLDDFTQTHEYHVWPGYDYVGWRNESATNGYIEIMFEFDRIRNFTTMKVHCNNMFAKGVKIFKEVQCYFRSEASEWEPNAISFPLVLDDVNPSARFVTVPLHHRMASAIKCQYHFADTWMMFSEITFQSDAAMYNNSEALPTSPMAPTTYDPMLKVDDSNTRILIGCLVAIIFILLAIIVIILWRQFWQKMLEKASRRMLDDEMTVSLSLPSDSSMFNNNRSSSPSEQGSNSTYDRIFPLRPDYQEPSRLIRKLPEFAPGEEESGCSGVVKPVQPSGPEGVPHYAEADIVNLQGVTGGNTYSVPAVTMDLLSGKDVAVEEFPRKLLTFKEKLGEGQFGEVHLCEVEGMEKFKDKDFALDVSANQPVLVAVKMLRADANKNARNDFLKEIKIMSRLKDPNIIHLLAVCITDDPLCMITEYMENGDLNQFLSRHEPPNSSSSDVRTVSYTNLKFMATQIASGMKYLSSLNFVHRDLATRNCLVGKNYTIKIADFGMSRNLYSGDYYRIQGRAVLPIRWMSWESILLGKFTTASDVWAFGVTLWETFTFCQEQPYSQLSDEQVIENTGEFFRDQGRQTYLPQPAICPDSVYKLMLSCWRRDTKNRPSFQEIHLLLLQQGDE

SMILES	test	setting	remaining binding [%]
COc1cnc(Nc2cccc(S(N)(=O)=O)c2)nc1N1CCN(c2ccccc2)C(=O)C1	binding, competition with immobilised ligand	1 µM	100
C=CC(=O)N1CCC(C(=O)NCC(=O)N2CCN(c3nc(-c4cnc(N)nc4C(F)F)nc(N4CCOCC4)n3)CC2)CC1	binding, competition with immobilised ligand	1 µM	83
O=C(NCC1CCOCC1)c1n[nH]cc1NC(=O)c1c(F)cccc1F	binding, competition with immobilised ligand	1 µM	100
CC(C)(O)c1cncc(-c2nc3ccc(F)cc3n2C2CC2)c1	cell-free assay, competition with immobilised ligand	1 µM	100
CN(C)c1nccc(-c2cnc3ncccn23)n1	binding	1 µM	84
O=C(N[C@H]1CCCCC/C=C\C2C[C@@]2(C(=O)O)NC(=O)[C@@H]2C[C@@H](Oc3ccncc3)CN2C1=O)OC1CCCC1 (some centres unmarked)	cell-free assay, competition with immobilised ligand	1 µM	100
Cc1cnc(Nc2ccc(C(=O)N3CCC(N4CCCC4)CC3)cc2)nc1-c1cc2ccccc2s1	binding, competition with immobilised ligand	1 µM	8
Nc1cnc(N2CCc3cc(S(=O)(=O)Nc4c(F)cc(Cl)cc4F)cc(N4CCCC4=O)c32)nc1	cell-free assay, competition with immobilised ligand	1 µM	100
O=C(NCCCN1CCOCC1)c1ccc(Nc2nccc(-c3cc4ccccc4s3)n2)cc1	binding, competition with immobilised ligand	1 µM	43
Cn1nc(C(F)(F)F)cc1-c1cnc(N2CCc3cc(S(=O)(=O)Nc4c(F)cc(Cl)cc4F)cc(N4CCCC4=O)c32)nc1	cell-free assay, competition with immobilised ligand	1 µM	80
CC1CCCN1c1nccc(-c2cnn3ncccc23)n1 (centres unmarked)	binding	1 µM	100
O=C(NCCCN1CCOCC1)c1ccc(Nc2ncc(Cl)c(-c3ccc(Cl)s3)n2)cc1	binding, competition with immobilised ligand	1 µM	61
CCN1CCN(Cc2ccc(C(=O)Nc3ccc(C)c(Oc4ccc5c(c4)CC(=O)N5)c3)cc2C(F)(F)F)CC1	binding, competition with immobilised ligand	1 µM	14
CN(C)CC#Cc1ccc(OCCCc2sc(N3CCc4cccc(C(=O)Nc5nc6ccccc6s5)c4C3)nc2C(=O)O)c(F)c1	cell-free assay, competition with immobilised ligand	1 µM	83
COc1ccnn2ncc(-c3ccnc(N(C)C)n3)c12	binding	1 µM	67
CS(=O)(=O)NCC[C@H](NC(=O)c1cncc2c1cnn2-c1ccc(F)cc1)c1ccnc(S(C)(=O)=O)c1	cell-free assay, competition with immobilised ligand	1 µM	100
Cc1cnn2ncc(-c3ccnc(N(C)C)n3)c2c1	binding	1 µM	69
CNC(=O)[C@@H]1CC[C@@H](n2c(-c3ccc4cnccc4c3)nc3ccc(C(=O)NCc4cccc(C(N)=O)c4)cc32)C1	binding, competition with immobilised ligand	1 µM	93
F[C@@H]1CCN(c2nccc(-c3cnn4ncccc34)n2)C1	binding	1 µM	91
FC(F)(F)Oc1cccc(-c2cnc3ccc(-c4ccncc4)nn23)c1	cell-free assay, competition with immobilised ligand	5 µM	55
